Values after ≈ are worked out from the molar mass of the structure shown.
Columns and labels:
[1] = tested on: PC-3; experiment: Growth inhibition of human PC3 cells after 48 hrs by sulforhodamine B assay; type: functional; conditions: PC-3, 48 h
Summary of the method: (§1)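 Cells in RPMI 1640 with 5% FBS, plated at 5,000–40,000/well and grown 24 h. Time-zero plates fixed with TCA. Five drug concentrations, 48 h at 37 °C, 5% CO₂. Fixation with TCA (10% final for adherent lines; 16% final for suspension lines), staining with 0.4% SRB, reading at 515 nm. GI50 is the concentration giving a 50% reduction in net protein increase relative to time zero.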

[2] = tested on: OVCAR-3; experiment: Growth inhibition of human OVCAR3 cells after 48 hrs by sulforhodamine B assay; type: functional; conditions: OVCAR-3, 48 h; summary of the method: as §1
[3] = tested on: A498; experiment: Growth inhibition of human A498 cells after 48 hrs by sulforhodamine B assay; type: functional; conditions: A498, 48 h; summary of the method: as §1
[4] = tested on: SNB-75; experiment: Growth inhibition of human SNB75 cells after 48 hrs by sulforhodamine B assay; type: functional; conditions: SNB-75, 48 h; summary of the method: as §1
[5] = tested on: HT-29; experiment: Growth inhibition of human HT-29 cells after 48 hrs by sulforhodamine B assay; type: functional; conditions: HT-29, 48 h; summary of the method: as §1
[6] = tested on: Escherichia coli; experiment: Antibacterial activity against Escherichia coli K-12 BAS901 harboring genetically modified imp-4213, zab4292::Tn5 assessed as growth inhibition after 16 hrs by broth dilution method; type: functional; conditions: K-12 BAS901, 16 h
Summary of the method: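 Kanamycin-resistant strain grown overnight in LB with kanamycin 50 µg/mL, diluted 10-fold, then shaken at 37 °C for 45 min–1 h (~10⁸ CFU/mL). Diluted ~1000-fold to 10⁵ CFU/mL in LB. DMSO stocks (20 mM) prepared as 4X working solutions in LB. Seven 1:2 serial dilutions mixed with equal-volume inoculum. OD600 read with shaking.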

[7] = tested on: MDA-MB-435; experiment: Growth inhibition of human MDA-MB-435 cells after 48 hrs by sulforhodamine B assay; type: functional; conditions: MDA-MB-435, 48 h; summary of the method: as §1
[8] = tested on: BT-549; experiment: Growth inhibition of human BT549 cells after 48 hrs by sulforhodamine B assay; type: functional; conditions: BT-549, 48 h; summary of the method: as §1
[9] = tested on: SK-MEL-5; experiment: Growth inhibition of human SK-MEL-5 cells after 48 hrs by sulforhodamine B assay; type: functional; conditions: SK-MEL-5, 48 h; summary of the method: as §1
[10] = tested on: NCI-H460; experiment: Cytotoxicity against human NCI-H460 cells assessed as inhibition of cell viability by MTT assay; type: functional, cell-based
Summary of the method: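 NCI-H460 cells in RPMI 1640 with 10% FBS and 2 mM glutamine at 37 °C, 5% CO₂. Seeded at 10,000 cells/well for 12 h, then dosed in 1% FBS medium (DMSO below 0.1% final). MTT (10 µL of 5 mg/mL) for 4 h, formazan dissolved in DMSO for 45 min, absorbance at 562 nm. Triplicate wells, at least three runs (N = 9).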

[11] = tested on: SF-539; experiment: Growth inhibition of human SF539 cells after 48 hrs by sulforhodamine B assay; type: functional; conditions: SF-539, 48 h; summary of the method: as §1
[12] = Growth inhibition of human NCI-ADR-RES cells after 48 hrs by sulforhodamine B assay; type: functional; summary of the method: as §1
[13] = tested on: Escherichia coli; experiment: Antibacterial activity against Escherichia coli K-12 MG1655 assessed as growth inhibition after 16 hrs by broth dilution method; type: functional; conditions: K-12 substr. MG1655, 16 h
Summary of the method: (§2)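 Strains grown overnight in LB, diluted 10-fold, shaken at 37 °C for 45 min–1 h (~10⁸ CFU/mL), then diluted ~1000-fold to ~10⁵ CFU/mL. Broth dilution in LB: 20 mM DMSO stocks, 1:2 serial dilutions giving seven concentrations, inoculum added 1:1. OD600 read with shaking.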

[14] = tested on: DU-145; experiment: Growth inhibition of human DU145 cells after 48 hrs by sulforhodamine B assay; type: functional; conditions: DU-145, 48 h; summary of the method: as §1
[15] = tested on: RPMI-8226; experiment: Growth inhibition of human RPMI8226 cells after 48 hrs by sulforhodamine B assay; type: functional; conditions: RPMI-8226, 48 h; summary of the method: as §1
[16] = tested on: SR; experiment: Growth inhibition of human SR cells after 48 hrs by sulforhodamine B assay; type: functional; summary of the method: as §1
[17] = tested on: MCF7; experiment: Growth inhibition of human MCF7 cells after 48 hrs by sulforhodamine B assay; type: functional; conditions: MCF7, 48 h; summary of the method: as §1
[18] = tested on: NCI-H460; experiment: Growth inhibition of human NCI-H460 cells after 48 hrs by sulforhodamine B assay; type: functional; conditions: NCI-H460, 48 h; summary of the method: as §1
[19] = tested on: HCT-15; experiment: Growth inhibition of human HCT15 cells after 48 hrs by sulforhodamine B assay; type: functional; conditions: HCT-15, 48 h; summary of the method: as §1
[20] = Antibacterial activity against Bacillus subtilis JH642 containing trpC2 pheA1 assessed as growth inhibition after 16 hrs by broth dilution method; type: functional, Bacillus subtilis subsp. subtilis str. JH642; summary of the method: as §2
[21] = tested on: CAKI-1; experiment: Growth inhibition of human CAKI-1 cells after 48 hrs by sulforhodamine B assay; type: functional; conditions: CAKI-1, 48 h; summary of the method: as §1
[22] = tested on: A549; experiment: Growth inhibition of human A549 cells after 48 hrs by sulforhodamine B assay; type: functional; conditions: A549, 48 h; summary of the method: as §1

SMILES | GI50 [1] | GI50 [2] | GI50 [3] | GI50 [4] | GI50 [5] | MIC [6] | GI50 [7] | GI50 [8] | GI50 [9] | IC50 [10] | GI50 [11] | GI50 [12] | MIC [13] | GI50 [14] | GI50 [15] | GI50 [16] | GI50 [17] | GI50 [18] | GI50 [19] | MIC [20] | other results
CCCCCCCCCCCCO[C@@H]1O[C@@H](C)[C@H](O[C@@H]2O[C@@H](C)[C@H](OC(C)=O)[C@@H](O[C@@H]3O[C@@H](C)[C@H](OC(C)=O)[C@@H](O[C@@H]4O[C@@H](C)[C@H](OC(C)=O)[C@@H](O)[C@H]4OC(C)=O)[C@H]3OC(C)=O)[C@H]2O)[C@@H](O)[C@H]1O | 820 nM | 770 nM | 730 nM | 500 nM | 970 nM | > 64 µM | 830 nM | 940 nM | 740 nM | 7500 nM | 830 nM | 3380 nM | > 64 µM | 800 nM | 960 nM | 860 nM | 870 nM | 940 nM | 1010 nM | 4 µM (≈ 3.92 µg/mL) | GI50 [21]: 1420 nM; GI50 [22]: 1180 nM
CCCCCCCCCCCCO[C@@H]1O[C@@H](C)[C@H](O[C@@H]2O[C@@H](C)[C@H](OC(C)=O)[C@@H](O[C@@H]3O[C@@H](C)[C@H](OC(C)=O)[C@@H](O[C@@H]4O[C@@H](C)[C@H](OC(C)=O)[C@@H](OC(C)=O)[C@H]4OC(C)=O)[C@H]3OC(C)=O)[C@H]2O)[C@@H](O)[C@H]1O | 710 nM | 840 nM | 670 nM | 540 nM | 910 nM | > 64 µM | 880 nM | 1050 nM | 760 nM | 16400 nM | 800 nM | 920 nM | > 64 µM | 800 nM | 1040 nM | 920 nM | 890 nM | 930 nM | 820 nM | > 64 µM | GI50 [21]: 860 nM; GI50 [22]: 800 nM
CCCCCCCCCCCCO[C@@H]1O[C@@H](C)[C@H](O[C@@H]2O[C@@H](C)[C@H](OC(C)=O)[C@@H](O[C@@H]3O[C@@H](C)[C@H](OC(C)=O)[C@@H](O[C@@H]4O[C@@H](C)[C@H](O)[C@@H](O)[C@H]4OC(C)=O)[C@H]3OC(C)=O)[C@H]2O)[C@@H](O)[C@H]1O | 6550 nM | 6070 nM | 5640 nM | 2180 nM | 8130 nM | > 64 µM | 7250 nM | 8390 nM | 6270 nM | 12800 nM | 7170 nM | 8900 nM | > 64 µM | 7470 nM | 2840 nM | 3830 nM | 5290 nM | 8430 nM | 8330 nM | 8 µM (≈ 7.51 µg/mL) | GI50 [21]: 9240 nM; GI50 [22]: 8180 nM
CCCCCCCCCCCCO[C@@H]1O[C@@H](C)[C@H](O[C@@H]2O[C@@H](C)[C@H](OC(C)=O)[C@@H](O[C@@H]3O[C@@H](C)[C@H](O)[C@@H](O[C@@H]4O[C@@H](C)[C@H](OC(C)=O)[C@@H](OC(C)=O)[C@H]4OC(C)=O)[C@H]3OC(C)=O)[C@H]2O)[C@@H](O)[C@H]1O | 750 nM | 800 nM | 20 nM | 620 nM | 910 nM | > 64 µM | 840 nM | 880 nM | 820 nM | 9800 nM | 910 nM | 2240 nM | > 64 µM | 790 nM | 920 nM | 850 nM | 940 nM | 960 nM | 1520 nM | > 64 µM | GI50 [21]: 600 nM; GI50 [22]: 970 nM
CCCCCCCCCCCCO[C@@H]1O[C@@H](C)[C@H](O[C@@H]2O[C@@H](C)[C@H](OC(C)=O)[C@@H](O[C@@H]3O[C@@H](C)[C@H](O)[C@@H](OC(C)=O)[C@H]3OC(C)=O)[C@H]2O)[C@@H](O)[C@H]1O | 890 nM | 1490 nM | 5130 nM | 900 nM | 1210 nM | 32 µM (≈ 24 µg/mL) | 1490 nM | 4540 nM | 1230 nM | 12500 nM | 3100 nM | 7920 nM | > 64 µM | 2480 nM | 1000 nM | 1200 nM | 1620 nM | 1540 nM | 7380 nM | 8 µM (≈ 6.01 µg/mL) | GI50 [21]: 6570 nM; GI50 [22]: 2080 nM
CCCCCCCCCCCCO[C@@H]1O[C@@H](C)[C@H](O[C@@H]2O[C@@H](C)[C@H](OC(C)=O)[C@@H](O[C@@H]3O[C@@H](C)[C@H](OC(C)=O)[C@@H](O)[C@H]3OC(C)=O)[C@H]2O)[C@@H](O)[C@H]1O | 2370 nM | 5910 nM | 6730 nM | 3420 nM | 4350 nM | > 64 µM | 7680 nM | 7900 nM | 6210 nM | 90900 nM | 7110 nM | 9290 nM | > 64 µM | 7940 nM | 4120 nM | 3200 nM | 4840 nM | 6320 nM | 8390 nM | 32 µM (≈ 24 µg/mL) | GI50 [21]: 8780 nM; GI50 [22]: 6690 nM
